Assay results taken from PubChem BioAssay AID624467 (The Scripps Research Institute Molecular Screening Center, 2012).
Screen size: about 360,000 compounds; about 3,600 (1%) were called active. For the sample, actives were picked, then their nearest neighbours and some compounds at random. Unmarked numbers belong to inactive results.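 How the source made its calls: active means activation above the mean activation of all test compounds in the run plus 3 SD (cut at about 38% in these data); inactive means the rest.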

Each compound was assayed against Trace amine-associated receptor 1 (Homo sapiens) (UniProt Q96RJ0) (assay: activators of TAAR1 calcium mobilization – Fluo-8 calcium fluorescence, CHO RD-HGA16 cells, primary screen (AID 624467)). Settings: CHO RD-HGA16 TAAR1, Fluo-8 calcium fluorescence; at 3 µM; active compounds read high; vehicle wells 0%, saturating PEA agonist 100%.
Sequence of Trace amine-associated receptor 1 (Homo sapiens) (Q96RJ0 whole entry, looked up): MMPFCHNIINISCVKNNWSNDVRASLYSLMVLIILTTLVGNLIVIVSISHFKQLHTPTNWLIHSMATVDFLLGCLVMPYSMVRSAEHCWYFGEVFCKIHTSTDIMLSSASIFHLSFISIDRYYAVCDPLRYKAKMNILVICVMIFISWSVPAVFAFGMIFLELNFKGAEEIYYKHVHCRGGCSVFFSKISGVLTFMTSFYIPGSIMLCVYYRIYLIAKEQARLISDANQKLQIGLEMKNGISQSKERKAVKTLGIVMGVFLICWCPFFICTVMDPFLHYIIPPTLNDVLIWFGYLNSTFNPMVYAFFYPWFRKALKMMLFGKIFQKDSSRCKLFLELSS
Summary of the method: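 Repeats: no replicates (n 1) | Material: CHO-derived RD-HGA16 cells with stable Gα16 and human TAAR1 | Technique: Kinetic Fluo-8 calcium fluorescence | Schedule: 17-24 h seeding, 75 min 37 °C dye, 30 min RT | Evaluation: % activation from peak over basal fluorescence ratio, DMSO-to-PEA scaled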

SMILES | activation
CCN(c1ccccc1)S(=O)(=O)c1cccc(C(=O)NCc2ccccc2CN2CCOCC2)c1 | 5.65%
CCCCCc1c(-c2cccc(Br)c2)ncn1CCc1ccccc1OC | 50.1% (active)
O=c1cnnc(Nc2ccccc2F)[nH]1 | 19.6%
NC(=O)C1CCN(C(=O)c2cn(-c3ccccc3)nc2-c2cccnc2)CC1 | 1.55%
Cc1ccc(O)c(/C=N/NC(=O)COc2ccc3c(C)cc(=O)oc3c2)c1 | 6.72%
CC(C)OC(=O)c1cc(NC(=O)C2C3CCC(O3)C2C(=O)O)cc(C(=O)OC(C)C)c1 (stereo unspecified) | -0.82%
O=C(Nc1n[nH]c(C(F)(F)F)n1)c1cccs1 | -0.13%
FC(F)(F)c1ccc(-n2cn[nH]c2=S)cc1 | 0.73%
CC(=O)c1c(N2CCN(c3ccc(F)cc3)CC2)nc(=S)n(-c2ccccc2)c1C | -0.41%
COc1ccccc1Cc1c(-c2ccc(F)cc2)nc2ccc(C)cn12 | 0.01%
COC(=O)C(C(=O)OC)c1ccccc1NS(=O)(=O)c1cccc2ccccc12 | -0.61%
COc1ccc(NC(=O)C2C3CCC(O3)C2C(=O)O)cc1OC (stereo unspecified) | 2.71%
CC1CCN(c2c(NCc3ccc(C(=O)NCc4ccccc4)cc3)c(=O)c2=O)CC1 | 0.05%
CC(C)C[C@H](NC(=O)CC1CCCC1)C(=O)N1CCC[C@H]1C(=O)NCc1ccccc1 | 1.37%
COc1cc(OC)c(-n2cc(-c3ccc(Cl)cc3)[nH]c2=O)cc1Cl | 135% (active)
CCCn1nc2cc(C(=O)NCc3ccccc3)ccc2c1OCC | 3.65%
COc1ccc2[nH]c(=O)c(CN(Cc3nnnn3CCc3ccccc3)CC3CCCO3)cc2c1 (stereo unspecified) | 11.8%
CN1CCCCC(NC(=O)C(C)(C)C)C1=O (stereo unspecified) | 3.02%
CC(C)CNc1cccc2c1S(=O)(=O)N[C@H](C)CO2 | -0.59%
Cc1cc(CN(C)C(=O)c2cc(COc3ccc(C)c(C)c3)on2)n[nH]1 | 2.87%
CC(C)[C@H](NC(=O)N1CCn2c1nc1ccccc12)C(=O)NC1CC1 | 1.88%

SMILES | activation
COc1ccc(Cn2c(-c3ccc(Cl)cc3)c[n+]3ccccc23)cc1 | 12.9%
COc1ccc(C(=O)NNC(=S)NC(=O)c2ccccc2)cc1 | 130% (active)
CCC(c1nnnn1C1CCCC1)N(Cc1cccs1)Cc1cc2cccc(C)c2[nH]c1=O (stereo unspecified) | 2.02%
CCCCc1c(-c2ccc(Cl)cc2)ncn1CCc1ccccc1OC | 54.2% (active)
COc1ccc(CNC(=O)COC(=O)C(CCSC)N2C(=O)c3ccccc3C2=O)cc1 (stereo unspecified) | 9.85%
CC(C)CC(=O)NC(=S)NNC(=O)c1cccc([N+](=O)[O-])c1 | 20.7%
O=C(COC(=O)c1cc(-c2cccs2)nn1-c1ccccc1)Nc1cc([N+](=O)[O-])ccc1Cl | 7.58%
Cc1nc2ccccc2c(C)c1C(=O)c1ccc(F)cc1 | 12.1%
NS(=O)(=O)c1ccc(NC(=S)Nc2ccc(Br)c(Cl)c2)cc1 | 42.6% (active)
O=C(COC(=O)c1cccc(Cl)c1)NC(=O)NCc1ccccc1 | 2.7%
COC(=O)C1=C(C)N(Cc2ccc(C(F)(F)F)cc2)C(=NCc2ccc(C(F)(F)F)cc2)NC1c1cccc(Cl)c1 (stereo unspecified) | 16.8%
Cc1c(CN2CCCCC2)c(O)n(CCO)c(=O)c1C#N | 11.5%
O=C(c1noc2c1CCCC2)N1CCc2ccccc2C1 | 54.6% (active)
COC(=O)C1=C(C)N(Cc2cccc(C(F)(F)F)c2)C(=NCc2cccc(C(F)(F)F)c2)NC1c1ccccc1C(F)(F)F (stereo unspecified) | -0.1%
Cc1ccccc1-c1nc(CS(=O)(=O)CC(=O)N2CCc3ccccc3C2)c(C)o1 | 45.5% (active)
O=C(CCC(=O)n1ncc2ccccc21)NCc1ccccc1Cl | 0.3%
CC(C)(C)NCc1cc(Br)ccc1OC1CCCC1 | 1.46%
COc1ccc(C(C(=O)Nc2c(C)cccc2C)N2CCN(c3ccc(C)cc3)CC2)cc1 (stereo unspecified) | 5.99%
CN(C)C(=O)N1CCN(C(=O)[C@@H](Cc2ccccc2)NC(=O)[C@H]2O[C@@H](n3ccc(N)nc3=O)[C@H](O)[C@@H]2O)CC1 | 1.21%
O=S(=O)(NCCc1ccccn1)c1cc(Cl)cc(Cl)c1O | 3.97%
CCCCCOc1ccc(CSC2=NCCN2)cc1[N+](=O)[O-] | 40.3% (active)

SMILES | activation
O=C(/C=C(O)/C=C/c1ccc(O)cc1)/C=C/c1ccc(O)cc1 | 63.8% (active)
Cc1cc(N2CCN(C(=O)OC(C)(C)C)C[C@H]2C)ccc1N1CCN(Cc2ccccc2)[C@H](C)C1 | 0.58%
Cc1nc(C(=O)Nc2ccc(Cl)cc2)sc1C1(C)CC(c2ccccc2)=NO1 (stereo unspecified) | 5.24%
Cc1cc(NCCc2c[nH]c3ccccc23)ccc1Oc1cccnc1 | -0.68%
Cc1ccc2c(c1)C(O)(CC(=O)c1cccnc1)C(=O)N2 (stereo unspecified) | 0.5%
CCC(c1nnnn1Cc1ccco1)N(CCc1ccccc1)Cc1cc2ccc(OC)cc2[nH]c1=O (stereo unspecified) | 100% (active)
CC1CCc2sc(C(=O)N/N=C/C3CCCCC3)cc2C1 (stereo unspecified) | 5.23%
O=C(O)CC(SCC(=O)Nc1ccc(Br)cc1)C(=O)O (stereo unspecified) | 5.77%
COC(=O)[C@H](Cc1ccccc1)NC(=O)N1CC(C)OC(C)C1 (stereo partly specified) | -0.71%
N#CCSc1ccccc1NC(=O)CN1C(=O)NC(CCc2ccccc2)C1=O (stereo unspecified) | 4.54%
O=C(NCCCN1CCCCC1)c1ccc2c(c1)NC(=O)C(N1CCOCC1)S2 (stereo unspecified) | 3.95%
COc1cccc(CNC(=O)c2nnn(CC(=O)Nc3cc(Cl)ccc3C)c2N)c1 | 2.23%
CCCCn1c(N)c(N(CC(C)C)C(=O)C2CSC3(C)CCC(=O)N23)c(=O)[nH]c1=O (stereo unspecified) | 4.3%
N#CNC1=NCN(CCc2ccccc2)CN1 | 63.9% (active)
CC(NC(=O)CC1SC(N)=NC1=O)c1ccccc1 (stereo unspecified) | 4.22%
c1ccc2c(CCN3CCNC[C@H]3Cc3cccc4ccccc34)cccc2c1 | 33.5%
CSc1ccccc1NC(=O)C(C)N1C(=O)c2ccccc2S1(=O)=O (stereo unspecified) | 2.86%
COc1ccccc1OC(C)C(=O)Nc1ccc(S(=O)(=O)Nc2nccs2)cc1 (stereo unspecified) | 3.3%
CCOc1ccc(Cn2nnc(C(=O)NCc3ccccc3)c2N)cc1 | 83.3% (active)
